Data from ChEMBL document CHEMBL1926677, “Further structure-activity relationship studies on 8-substituted-3-[2-(diarylmethoxyethylidenyl)]-8-azabicyclo[3.2.1]octane derivatives at monoamine transporters” (Bioorg Med Chem, 2011).

Assays:
[1] = target: Sodium-dependent dopamine transporter (Rattus norvegicus, UniProt P23977); experiment: Displacement of [3H]WIN35428 from DAT in Sprague-Dawley rat brain homogenates after 1 hr by scintillation counting; assay type: tissue-based
In short: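 Male Sprague-Dawley rats (200–250 g); caudate-putamen homogenised in ice-cold modified Krebs-HEPES buffer pH 7.4, washed by repeated 20,000 × g spins; fresh membranes ~0.3% w/v (150–300 µg protein). Nonspecific: 100 µM cocaine.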

[2] = Selectivity ratio of DAT over SERT
[3] = target: Sodium-dependent serotonin transporter (Rattus norvegicus, UniProt P31652); experiment: Displacement of [3H]citalopram from SERT in Sprague-Dawley rat brain homogenates after 60 mins by liquid scintillation counting; assay type: tissue-based
Chain of Sodium-dependent serotonin transporter (P31652 whole entry): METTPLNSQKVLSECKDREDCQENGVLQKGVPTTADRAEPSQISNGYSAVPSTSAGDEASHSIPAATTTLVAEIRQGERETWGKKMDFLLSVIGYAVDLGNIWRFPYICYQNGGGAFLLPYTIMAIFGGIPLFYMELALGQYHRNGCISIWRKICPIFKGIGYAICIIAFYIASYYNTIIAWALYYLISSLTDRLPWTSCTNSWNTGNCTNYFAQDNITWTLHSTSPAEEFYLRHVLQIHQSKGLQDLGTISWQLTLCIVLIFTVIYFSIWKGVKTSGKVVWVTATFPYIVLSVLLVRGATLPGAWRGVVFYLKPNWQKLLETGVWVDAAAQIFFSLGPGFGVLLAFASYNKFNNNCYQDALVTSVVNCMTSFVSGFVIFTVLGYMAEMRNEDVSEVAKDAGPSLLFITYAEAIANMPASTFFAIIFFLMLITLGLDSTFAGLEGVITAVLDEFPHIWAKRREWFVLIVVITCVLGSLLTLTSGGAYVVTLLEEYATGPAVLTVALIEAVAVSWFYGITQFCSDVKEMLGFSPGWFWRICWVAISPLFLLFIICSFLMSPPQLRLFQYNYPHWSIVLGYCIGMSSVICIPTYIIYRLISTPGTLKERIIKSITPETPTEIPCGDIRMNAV
In short: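 Midbrain from male Sprague-Dawley rats (200–225 g), frozen, homogenised in 50 mM Tris with 120 mM NaCl, 5 mM KCl (pH 7.4, 25 °C), washed at 20,000 × g. Nonspecific: 1 µM citalopram. GF/B filters in polyethylenimine, liquid scintillation counting.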

Transporter = Transporter (Rattus norvegicus, UniProt Q63380); experiment: Displacement of [3H]nisoxetine from NET in Sprague-Dawley rat brain cortex membranes after 1 hr; assay type: cell membranes, Membrane
Chain of Transporter (Q63380 whole entry): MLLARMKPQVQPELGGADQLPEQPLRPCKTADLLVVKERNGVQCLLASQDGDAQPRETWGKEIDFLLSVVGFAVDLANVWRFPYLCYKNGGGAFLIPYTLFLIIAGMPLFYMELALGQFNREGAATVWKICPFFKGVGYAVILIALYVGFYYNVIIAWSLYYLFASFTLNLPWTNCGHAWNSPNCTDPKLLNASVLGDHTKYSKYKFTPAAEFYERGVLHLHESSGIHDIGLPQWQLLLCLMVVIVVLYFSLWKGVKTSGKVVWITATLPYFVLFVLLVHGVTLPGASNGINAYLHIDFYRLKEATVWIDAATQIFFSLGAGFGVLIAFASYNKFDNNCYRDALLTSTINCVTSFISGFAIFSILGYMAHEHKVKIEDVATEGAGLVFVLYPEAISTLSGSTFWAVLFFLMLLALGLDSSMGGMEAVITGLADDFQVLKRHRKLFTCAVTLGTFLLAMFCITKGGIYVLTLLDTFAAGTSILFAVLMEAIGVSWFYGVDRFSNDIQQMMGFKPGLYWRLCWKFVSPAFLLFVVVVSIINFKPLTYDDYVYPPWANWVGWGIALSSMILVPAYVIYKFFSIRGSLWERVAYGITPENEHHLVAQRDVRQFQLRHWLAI
In short: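 Rat frontal cortex membranes in 50 mM Tris, 120 mM NaCl, 5 mM KCl, pH 7.4, washed at 50,000 × g, 8 mg wet tissue/tube. 0.5 nM [3H]nisoxetine, 1 h on ice; GF/B filters presoaked in 0.05% PEI. Nonspecific: 1 µM desipramine. Compounds first screened at 1 µM for displacement.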

Rattus norvegicus [4] = species on record: Rattus norvegicus; experiment: Selectivity ratio of Ki for SERT in Sprague-Dawley rat brain homogenates to Ki for DAT in Sprague-Dawley rat brain homogenates; assay type: tissue-based
Rattus norvegicus [5] = species on record: Rattus norvegicus; experiment: Selectivity ratio of Ki for NET in Sprague-Dawley rat brain cortex membranes to Ki for DAT in Sprague-Dawley rat brain homogenates; assay type: cell membranes; settings: Membrane

Chain of Sodium-dependent dopamine transporter (P23977 whole entry): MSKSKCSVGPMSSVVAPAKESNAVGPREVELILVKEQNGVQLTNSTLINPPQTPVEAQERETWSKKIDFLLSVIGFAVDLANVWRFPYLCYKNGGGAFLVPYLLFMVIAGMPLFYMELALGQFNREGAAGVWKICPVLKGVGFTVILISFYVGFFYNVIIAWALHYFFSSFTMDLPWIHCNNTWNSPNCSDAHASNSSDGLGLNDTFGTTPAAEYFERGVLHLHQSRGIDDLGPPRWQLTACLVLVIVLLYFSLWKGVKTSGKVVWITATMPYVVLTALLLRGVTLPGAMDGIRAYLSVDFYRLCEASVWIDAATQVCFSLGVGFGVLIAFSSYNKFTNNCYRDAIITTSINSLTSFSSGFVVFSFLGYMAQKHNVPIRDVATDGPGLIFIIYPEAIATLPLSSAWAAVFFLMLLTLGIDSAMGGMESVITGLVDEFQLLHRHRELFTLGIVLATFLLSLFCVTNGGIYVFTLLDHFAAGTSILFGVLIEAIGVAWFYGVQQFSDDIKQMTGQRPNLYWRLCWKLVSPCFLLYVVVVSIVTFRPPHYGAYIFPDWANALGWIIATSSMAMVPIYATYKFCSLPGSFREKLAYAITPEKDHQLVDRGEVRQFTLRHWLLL

CN1[C@@H]2CC[C@H]1C/C(=C/COC(c1ccccc1)c1ccccc1)C2
Ki [1]: 0.13 µM | Ratio [2]: 300

C(/COC(c1ccccc1)c1ccccc1)=C1/C[C@H]2CC[C@@H](C1)N2CCCc1ccccc1
Ratio [2]: 300

CCN1[C@@H]2CC[C@H]1C/C(=C/COC(c1ccccc1)c1ccccc1)C2
Ki [1]: 0.286 µM

C=CCN1[C@@H]2CC[C@H]1C/C(=C/COC(c1ccccc1)c1ccccc1)C2
Ki [1]: 0.143 µM

Fc1ccc(C(OC/C=C2\C[C@H]3CC[C@@H](C2)N3CC2CC2)c2ccc(F)cc2)cc1
Ki [1]: 0.004 µM | Ki [3]: 4.24 µM | Ki (Transporter): 2.5 µM | Ratio Ki (Rattus norvegicus [4]): 1060 | Ratio Ki (Rattus norvegicus [5]): 625

CCCN1[C@@H]2CC[C@H]1C/C(=C/COC(c1ccccc1)c1ccccc1)C2
Ki [1]: 0.245 µM

C#CCN1[C@@H]2CC[C@H]1C/C(=C/COC(c1ccccc1)c1ccccc1)C2
Ki [1]: 0.536 µM

Fc1ccc(CN2[C@@H]3CC[C@H]2C/C(=C/COC(c2ccc(F)cc2)c2ccc(F)cc2)C3)cc1
Ki [1]: 0.0049 µM | Ki [3]: 1.14 µM | Ki (Transporter): 3.15 µM | Ratio Ki (Rattus norvegicus [4]): 234 | Ratio Ki (Rattus norvegicus [5]): 643

CN1[C@@H]2CC[C@H]1C/C(=C/COC(c1ccc(F)cc1)c1ccc(F)cc1)C2
Ki [1]: 0.019 µM | Ratio [2]: 300

Fc1ccc(C(OC/C=C2\C[C@H]3CC[C@@H](C2)N3Cc2ccc(Cl)cc2)c2ccc(F)cc2)cc1
Ki [1]: 0.0039 µM | Ki [3]: 0.656 µM | Ki (Transporter): 5.3 µM | Ratio Ki (Rattus norvegicus [4]): 168 | Ratio Ki (Rattus norvegicus [5]): 1360

Cc1ccc(CN2[C@@H]3CC[C@H]2C/C(=C/COC(c2ccccc2)c2ccccc2)C3)cc1
Ki [1]: 0.013 µM | Ki [3]: 0.746 µM | Ki (Transporter): 1.77 µM | Ratio Ki (Rattus norvegicus [4]): 57 | Ratio Ki (Rattus norvegicus [5]): 136

C(/COC(c1ccccc1)c1ccccc1)=C1/C[C@H]2CC[C@@H](C1)N2CC1CC1
Ki [1]: 0.169 µM

CCN1[C@@H]2CC[C@H]1C/C(=C/COC(c1ccc(F)cc1)c1ccc(F)cc1)C2
Ki [1]: 0.04 µM | Ki [3]: 5.96 µM | Ki (Transporter): 3.58 µM | Ratio Ki (Rattus norvegicus [4]): 149 | Ratio Ki (Rattus norvegicus [5]): 89

Fc1ccc(C(OC/C=C2\C[C@H]3CC[C@@H](C2)N3CCCc2ccccc2)c2ccc(F)cc2)cc1
Ratio [2]: 300

C(/COC(c1ccccc1)c1ccccc1)=C1/C[C@H]2CC[C@@H](C1)N2Cc1ccccc1
Ki [1]: 0.048 µM | Ki [3]: 5.42 µM | Ki (Transporter): 1.39 µM | Ratio Ki (Rattus norvegicus [4]): 113 | Ratio Ki (Rattus norvegicus [5]): 29 | Ratio [2]: 300

Fc1ccc(C(OC/C=C2\C[C@H]3CC[C@@H](C2)N3Cc2ccccc2)c2ccc(F)cc2)cc1
Ki [3]: 2.22 µM

Clc1ccc(CN2[C@@H]3CC[C@H]2C/C(=C/COC(c2ccccc2)c2ccccc2)C3)cc1
Ki [1]: 0.0076 µM | Ki [3]: 0.544 µM | Ki (Transporter): 2.71 µM | Ratio Ki (Rattus norvegicus [4]): 72 | Ratio Ki (Rattus norvegicus [5]): 554

CCCN1[C@@H]2CC[C@H]1C/C(=C/COC(c1ccc(F)cc1)c1ccc(F)cc1)C2
Ki [1]: 0.041 µM | Ki [3]: 5.46 µM | Ki (Transporter): 2.85 µM | Ratio Ki (Rattus norvegicus [4]): 133 | Ratio Ki (Rattus norvegicus [5]): 69

C=CCN1[C@@H]2CC[C@H]1C/C(=C/COC(c1ccc(F)cc1)c1ccc(F)cc1)C2
Ki [1]: 0.021 µM | Ki [3]: 3.46 µM | Ki (Transporter): 3.12 µM | Ratio Ki (Rattus norvegicus [4]): 167 | Ratio Ki (Rattus norvegicus [5]): 149

Cc1ccc(CN2[C@@H]3CC[C@H]2C/C(=C/COC(c2ccc(F)cc2)c2ccc(F)cc2)C3)cc1
Ki [1]: 0.0061 µM | Ki [3]: 0.405 µM | Ki (Transporter): 2.75 µM | Ratio Ki (Rattus norvegicus [4]): 68 | Ratio Ki (Rattus norvegicus [5]): 450

Fc1ccc(CN2[C@@H]3CC[C@H]2C/C(=C/COC(c2ccccc2)c2ccccc2)C3)cc1
Ki [1]: 0.007 µM | Ki [3]: 4.09 µM | Ki (Transporter): 3.34 µM | Ratio Ki (Rattus norvegicus [4]): 585 | Ratio Ki (Rattus norvegicus [5]): 477
